According to ChEMBL document CHEMBL1154861, “Antioxidant and antiviral activities of silybin fatty acid conjugates” (Eur J Med Chem, 2010):

What was measured:
[1] = Selectivity index, ratio of CC50 for MDCK cells to EC50 for Influenza A virus (A/PR8/34(H1N1)); format: toxicity, cell-based; details: dog, read-out: Ratio CC50/EC50
Influenza A virus = experiment: Antiviral activity against Influenza A virus (A/PR8/34(H1N1)) infected in MDCK cells assessed as inhibition of plaque formation; format: functional, organism-based; details: A/Puerto Rico/8/1934(H1N1)
Outline: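 Compound premixed with virus in Opti-MEM I with 0.2% DMSO for 30 min at room temperature. The mixture was applied to confluent MDCK monolayers (MOI 2.5×10^-4) for 1 h at room temperature, then washed. Cells were overlaid with agar medium containing trypsin and 0.2% BSA for about 2 days at 37 °C, then fixed with glutaraldehyde and stained with methylene blue. EC50 is the concentration cutting plaque number 50% versus untreated.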

[2] = tested on: Radical scavenging activity; experiment: Antioxidant activity assessed as DPPH radical scavenging activity for 10 mins; format: functional
Outline: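 Test compound in DMSO/MeOH 1:9 (0–20.0 mM, solution added) mixed 1:1 by volume with 0.1 mM DPPH in the same solvent; absorbance change followed at 540 nm over 10 min. IC50 is the concentration giving 50% absorbance reduction; three measurements in three independent experiments, mean with standard deviation.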

[3] = Cytotoxicity against MDCK cells after 2 hrs by MTT assay; format: cell-based, Canis lupus familiaris; details: dog
Outline: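 MDCK cells seeded at 1.5×10^4 per well in DMEM/10% FCS for 4–5 h, washed, exposed to compound in Opti-MEM I with 0.2% DMSO for 2 h. Then washed and kept in DMEM with 0.2% BSA for 24 h at 37 °C, 5% CO2. Viability by MTT reduction; CC50 relative to untreated wells.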

Liver microsomes = experiment: Antioxidant activity in Wistar rat liver microsomes assessed as inhibition of lipid peroxidation after 1 hr by thiobarbiturate color reaction; format: functional, Microsome
Outline: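 Wistar rat liver microsomes in 50 mM Tris-HCl, 100 mM KCl, 0.1 mM EDTA, pH 7.4 (0.625 mg protein/mL). Compound (0–100 μM in DMSO, as added) incubated with tert-butylhydroperoxide (10 mM stock) at 37 °C for 1 h. TBA/TCA added, heated 90 °C 15 min, centrifuged, read at 535 nm. IC50 is 50% inhibition of colour; triplicates in three experiments.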

| SMILES | selectivity ratio [1] | EC50 (Influenza A virus) | IC50 [2] | CC50 at 2 h [3] | IC50 (Liver microsomes) |
| --- | --- | --- | --- | --- | --- |
| CCCCCCCC(=O)Oc1cc(O)c2c(c1)O[C@H](c1ccc3c(c1)OC(c1ccc(O)c(OC)c1)C(CO)O3)[C@@H](O)C2=O (stereo partly drawn) | 40 | 6 µM | 4 mM | 240 µM | 117 µM |
| CCCCCCCCCCCC(=O)Oc1cc(O)c2c(c1)O[C@H](c1ccc3c(c1)OC(c1ccc(O)c(OC)c1)C(CO)O3)[C@@H](O)C2=O (stereo partly drawn) | > 93.3 | 6 µM | 3 mM | > 560 µM | 44.7 µM |
| CCCCCCCCCCCCCCCC(=O)Oc1cc(O)c2c(c1)O[C@H](c1ccc3c(c1)OC(c1ccc(O)c(OC)c1)C(CO)O3)[C@@H](O)C2=O (stereo partly drawn) |  |  | 3.6 mM |  | 28.9 µM |
| CCCCCCCC(=O)OCC1Oc2ccc([C@H]3Oc4cc(O)cc(O)c4C(=O)[C@@H]3O)cc2OC1c1ccc(O)c(OC)c1 (stereo partly drawn) |  |  | 3.2 mM | 30 µM | 61.1 µM |
| CCCCCCCCCCCC(=O)OCC1Oc2ccc([C@H]3Oc4cc(O)cc(O)c4C(=O)[C@@H]3O)cc2OC1c1ccc(O)c(OC)c1 (stereo partly drawn) | 40 | 3 µM | 2.8 mM | 120 µM | 50.5 µM |
| CCCCCCCCCCCCCCCC(=O)OCC1Oc2ccc([C@H]3Oc4cc(O)cc(O)c4C(=O)[C@@H]3O)cc2OC1c1ccc(O)c(OC)c1 (stereo partly drawn) | > 160 | 3 µM | 3.2 mM | > 480 µM | 51.9 µM |
| CCCC(=O)Oc1cc(O)c2c(c1)O[C@H](c1ccc3c(c1)OC(c1ccc(O)c(OC)c1)C(CO)O3)[C@@H](O)C2=O (stereo partly drawn) | 21.4 | 14 µM | 2.3 mM | 300 µM | 101 µM |
| CCCC(=O)OCC1Oc2ccc([C@H]3Oc4cc(O)cc(O)c4C(=O)[C@@H]3O)cc2OC1c1ccc(O)c(OC)c1 (stereo partly drawn) | 12.5 | 24 µM | 3.4 mM | 300 µM | 91.7 µM |
| COc1cc(C2Oc3cc([C@H]4Oc5cc(O)cc(O)c5C(=O)[C@@H]4O)ccc3OC2CO)ccc1O (stereo partly drawn) [SILIBININ] |  |  | 2.1 mM | > 800 µM | 58.1 µM |
